{"source": "PubChem BioAssay AID573", "about": "(SRMLSC, 2007)", "note": "The campaign covered roughly 65,000 compounds. About 1,400 (2.2%) were called active.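 Rule for the calls: active = growth inhibition at or above a cutoff equal to the mean over every tested compound plus 3 SD (cut at about 60% in these data); inactive = the rest.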 Only a selection was taken, and actives are over-represented in it overall."}
{"test": "E. coli ΔtolC antibacterial growth inhibition – strain BW25113 ΔtolC::kan, 384-well, primary screen (AID 573)", "conditions": "E. coli BW25113 tolC mutant growth, OD615; active compounds read high; screened at 10 µM (by protocol)", "method_in_brief": "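Test system: E. coli BW25113 ΔtolC::kan bacteria; incubation: 37 °C, 20 h exposure; medium: LB broth supplemented with 50 µg/mL kanamycin; read-out basis: percent growth inhibition; signal: A615 absorbance measurement; compound: 10 µM final, single dose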"}
{"smiles": "Cn1c(=O)c2c(nc(Br)n2CCSc2nc3ccccc3o2)n(C)c1=O", "growth inhibition": "4.61% (inactive)"}
{"smiles": "CCOC(=O)c1c(C)[nH]c(C)c1C(=O)CSc1nc(N)cc(N)n1", "growth inhibition": "-1.68% (inactive)"}
{"smiles": "CS(=O)(=O)N(Cc1nc2sc3c(c2c(=O)[nH]1)CCCC3)C1CCCCC1", "growth inhibition": "83.8% (active)"}
{"smiles": "CCOCCc1c(O)nc(SCC(=O)NCc2ccco2)[nH]c1=O", "growth inhibition": "-0.82% (inactive)"}
{"smiles": "CC(C)CCNC(=O)CCNS(=O)(=O)c1ccc(Cl)cc1", "growth inhibition": "7.04% (inactive)"}
{"smiles": "COc1ccccc1N1CCN(C(=O)c2cc3c(-c4ccc(Cl)cc4)nn(C)c3s2)CC1", "growth inhibition": "14.7% (inactive)"}
{"smiles": "c1ccc(CSc2nnc(-c3ccco3)c(-c3ccco3)n2)cc1", "growth inhibition": "72.5% (active)"}
{"smiles": "CNC(=O)c1c(NC(=O)c2ccc(S(=O)(=O)N3CCOCC3)cc2)sc2c1CCC2", "growth inhibition": "10.9% (inactive)"}
{"smiles": "CCOC(=O)c1cc2sccc2n1Cc1ccc(C#N)cc1", "growth inhibition": "62.5% (active)"}
{"smiles": "CCCn1c(=NC(C)=O)c(C(=O)OCC)cc2c(=O)n3ccccc3nc21", "growth inhibition": "-3.58% (inactive)"}
{"smiles": "COCc1cc(C)nc(SCC(=O)Nc2cccc(C)c2)c1C#N", "growth inhibition": "-0.31% (inactive)"}
{"smiles": "NC(=O)c1ccccc1NC(=O)c1ccccc1F", "growth inhibition": "-2.79% (inactive)"}
{"smiles": "C=CCn1c(N)c(C(=O)OCC(C)C)c2nc3ccccc3nc21", "growth inhibition": "30.8% (inactive)"}
{"smiles": "c1ccc(CSc2nnc(-c3ccco3)n2Cc2ccccc2)cc1", "growth inhibition": "100% (active)"}
{"smiles": "COc1ccc(CCN2C(=O)c3[nH]nc(-c4ccccc4O)c3C2c2ccc(C)cc2)cc1OC", "note": "(stereo not drawn)", "growth inhibition": "64.4% (active)"}
{"smiles": "CCOC(=O)c1cc(-c2ccc(Cl)s2)nc2c1c(C)nn2C", "growth inhibition": "8.55% (inactive)"}
{"smiles": "COc1ccc(Cc2nnc(NS(=O)(=O)Cc3ccccc3)s2)cc1", "growth inhibition": "5.52% (inactive)"}
{"smiles": "O=C1CCCC2=C1C(c1cccs1)n1nc(SCc3ccccc3)nc1N2", "note": "(stereo not drawn)", "growth inhibition": "87.2% (active)"}
{"smiles": "COc1ccccc1-c1cc(C(=O)N2CCCCC2)no1", "growth inhibition": "7.63% (inactive)"}
{"smiles": "CCCCc1nc2c(=O)[nH]c3ccccc3c2o1", "growth inhibition": "-2.92% (inactive)"}
{"smiles": "COC(=O)c1ccc(/C=N\\n2c(C)nnc2C)cc1", "growth inhibition": "-9.6% (inactive)"}
{"smiles": "CCOC(=O)N1CCN(C(=O)c2cn(C)c3ccc(S(=O)(=O)N4CCCC4)cc3c2=O)CC1", "growth inhibition": "-22.7% (inactive)"}
{"smiles": "Cc1cccc2nc(CNc3ccc(F)cc3)cn12", "growth inhibition": "4.83% (inactive)"}
{"smiles": "FC(F)(F)COc1nc(N2CCCCC2)nc(N2CCNCC2)n1", "growth inhibition": "10.5% (inactive)"}
{"smiles": "O=C(O)C1CC=CCC1C(=O)NCCc1ccccc1", "note": "(stereo not drawn)", "growth inhibition": "-21.4% (inactive)"}
{"smiles": "CC(C)OCCCNc1ncnc2c1[nH]c1ccc(F)cc12", "growth inhibition": "96.2% (active)"}
{"smiles": "CCOc1ccccc1-n1c(SCC(=O)NCc2ccco2)nnc1-c1ccncc1", "growth inhibition": "-11.1% (inactive)"}
{"smiles": "O=C(COC(=O)c1ccc(Oc2ccccc2)cc1)Nc1nnc(-c2ccccc2)o1", "growth inhibition": "100% (active)"}
{"smiles": "COc1cc(-c2noc(C3CCCN(S(=O)(=O)c4cccc(Cl)c4)C3)n2)cc(OC)c1OC", "note": "(stereo not drawn)", "growth inhibition": "35.2% (inactive)"}
{"smiles": "CCOc1ccccc1NC(=O)CCN1CCN(S(=O)(=O)c2ccc(OC)cc2)CC1", "growth inhibition": "-7.02% (inactive)"}
{"smiles": "CC(C(=O)N1CCOCC1)N1c2cccc3cccc(c23)S1(=O)=O", "note": "(stereo not drawn)", "growth inhibition": "-2.26% (inactive)"}
{"smiles": "CC(=O)c1sc2nc(SCC(=O)N3CCCCC3)[nH]c(=O)c2c1C", "growth inhibition": "8.81% (inactive)"}
{"smiles": "N#Cc1nc(Cc2ccccc2)oc1NCCc1ccccc1", "growth inhibition": "74.2% (active)"}
{"smiles": "O=C(NCCCNCc1ccccc1)c1ccc(/C=N/O)nc1", "growth inhibition": "-12.5% (inactive)"}
{"smiles": "CNC(=O)Nc1cc(C(C)(C)C)no1", "growth inhibition": "-22.1% (inactive)"}
{"smiles": "CCSC1=C(C#N)C(=O)n2c1cc1c2CCCC1", "growth inhibition": "11.6% (inactive)"}
{"smiles": "CCOc1ccccc1NC(=O)C1CCN(S(=O)(=O)c2c(C)nn(C)c2C)CC1", "growth inhibition": "-6.48% (inactive)"}
{"smiles": "CCCn1c(=O)c2[nH]c(C3CCCC3)nc2n(CCC)c1=O", "growth inhibition": "5.97% (inactive)"}
{"smiles": "N#Cc1nc(COc2ccc(Cl)cc2)oc1N1CCCC1", "growth inhibition": "7.84% (inactive)"}
{"smiles": "CCOC(=O)N1CCN(C(=O)C2CCN(c3ncnc4c3sc3cccc(F)c34)CC2)CC1", "growth inhibition": "32.2% (inactive)"}
{"smiles": "COC(=O)c1ccc2c(c1)S(=O)(=O)NC(=NCCCN1CCOCC1)S2", "growth inhibition": "-18.4% (inactive)"}
{"smiles": "Cc1ccc(F)cc1NC(=O)c1cccc(N(C)C)c1", "growth inhibition": "-26.6% (inactive)"}
{"smiles": "c1ccc2[nH]c(NCCN3CCOCC3)nc2c1", "growth inhibition": "-17.2% (inactive)"}
{"smiles": "CCOc1ccc(C(C)C)cc1S(=O)(=O)n1nc(C)cc1C", "growth inhibition": "24.3% (inactive)"}
{"smiles": "Cc1ccccc1-c1nc(CS(=O)(=O)CC(=O)N2CCc3ccccc3C2)c(C)o1", "growth inhibition": "63% (active)"}
{"smiles": "CC1=CC(C)(C)N(C(=O)CSc2nnc(-c3ccccc3)o2)c2ccc(C)cc21", "growth inhibition": "65.4% (active)"}
{"smiles": "O=c1oc2c(CN3CCCCC3)c(O)ccc2c2c1CCCCC2", "growth inhibition": "2.35% (inactive)"}
{"smiles": "CC(C)Cc1cc(C(=O)NCCc2ccccc2)no1", "growth inhibition": "9.12% (inactive)"}
{"smiles": "CCCCc1nc2ccccc2c(=O)n1NC(=O)c1c(O)c2cccc3c2n(c1=O)CC3", "growth inhibition": "34.2% (inactive)"}
{"smiles": "COc1ccc(N2CCN(Cc3cc(=O)oc4ccc5ccccc5c34)CC2)cc1", "growth inhibition": "11.6% (inactive)"}
{"smiles": "Clc1ccc(Cn2ncc3c(NCc4cccnc4)ncnc32)cc1", "growth inhibition": "18.6% (inactive)"}
{"smiles": "O=C(NCCCCO)C(F)(F)C(F)(F)C(F)(F)C(=O)NCCCCO", "growth inhibition": "-11% (inactive)"}
{"smiles": "Cc1nonc1NC(=O)c1ccccc1Br", "growth inhibition": "-1.19% (inactive)"}
{"smiles": "Cc1ccccc1OCC(=O)Nc1ccc(N2CCN(C(=O)C(C)C)CC2)c(Cl)c1", "growth inhibition": "42.8% (inactive)"}
{"smiles": "CS(=O)(=O)NCc1ccc(C(=O)NCc2ccccc2)cc1", "growth inhibition": "-9.06% (inactive)"}
{"smiles": "O=C(Nc1ccccc1F)C1C2C=CC3(O2)C1C(=O)N(c1cccnc1)C3C(=O)NC1CCCCC1", "note": "(stereo not drawn)", "growth inhibition": "-12.5% (inactive)"}
{"smiles": "O=C(CSc1nnc(-c2ccccc2)o1)N1CCOCC1", "growth inhibition": "-8.06% (inactive)"}
{"smiles": "C[C@H](NC(=O)OC(C)(C)C)c1nnc(SCC(=O)Nc2ccc(Br)cc2)o1", "growth inhibition": "15.3% (inactive)"}
{"smiles": "CC(C)c1nc(N2CCOCC2)c(C#N)c2c1COC(C)(C)C2", "growth inhibition": "8.03% (inactive)"}
{"smiles": "CC1(N2CCOCC2)CC2(O)C(=[N+]1[O-])CCc1nonc12", "note": "(stereo not drawn)", "growth inhibition": "-7.92% (inactive)"}
{"smiles": "COc1cccc(NC(=O)C2CCCN2C(=O)OCc2ccccc2)c1", "note": "(stereo not drawn)", "growth inhibition": "-9.18% (inactive)"}
{"smiles": "Cc1ccc(S(=O)(=O)N2CCC(C(=O)N[C@@H](C)C(=O)NCCc3ccccc3)CC2)cc1", "growth inhibition": "-5.94% (inactive)"}
{"smiles": "Cn1c(=O)[nH]c(=O)c2c1nc(N(CCO)Cc1ccccc1)n2Cc1ccccc1Cl", "growth inhibition": "0.78% (inactive)"}
{"smiles": "Nc1nonc1-c1nc2ccccc2n1Cc1ccc(F)cc1", "growth inhibition": "-8.77% (inactive)"}
{"smiles": "CCCC(=O)NC(C)C(c1cccs1)N1CCN(c2ccccc2)CC1", "note": "(stereo not drawn)", "growth inhibition": "1.14% (inactive)"}
{"smiles": "CCCc1nnc(NC(=O)CN2C(=O)c3ccccc3S2(=O)=O)s1", "growth inhibition": "-16.8% (inactive)"}
{"smiles": "Cc1cc2nc(-c3ccc(NC(=O)c4cccnc4)cc3)oc2cc1C", "growth inhibition": "10.2% (inactive)"}
{"smiles": "CC1CCCC(C)N1C(=O)CN1CCN(c2nc(-c3ccc(F)cc3)cs2)CC1", "note": "(stereo not drawn)", "growth inhibition": "100% (active)"}
{"smiles": "COc1ccc(OC)c2sc(NC(=O)C3COc4ccccc4O3)nc12", "note": "(stereo not drawn)", "growth inhibition": "70.5% (active)"}
{"smiles": "C1=C(N2CCOCC2)/C(=C/c2nc3ccccc3[nH]2)CC1", "growth inhibition": "-16.7% (inactive)"}
{"smiles": "c1nnc2c3c4c(sc3ncn12)CCC4", "growth inhibition": "-4.55% (inactive)"}
{"smiles": "CC(C)Cn1c(N)c(C(=O)NCc2cccs2)c2nc3ccccc3nc21", "growth inhibition": "79.5% (active)"}
{"smiles": "O/N=C1\\CC2(Cc3nonc31)OCCO2", "growth inhibition": "-23.4% (inactive)"}
{"smiles": "O=C(Nc1ccccc1)N(Cc1cccnc1)Cc1ccco1", "growth inhibition": "-11.4% (inactive)"}
{"smiles": "CC1CCN(c2oc(-c3ccccc3F)nc2C#N)CC1", "growth inhibition": "71.3% (active)"}
{"smiles": "C=CCNC(=O)CCCOc1cccc(C)c1", "growth inhibition": "-3.22% (inactive)"}
{"smiles": "COc1ccc(C2N=C(N)N=C(N)N2c2ccccc2)cc1OC", "note": "(stereo not drawn)", "growth inhibition": "4.96% (inactive)"}
{"smiles": "CCCCCCn1c(CN2CCCC(C)C2)nc2c1c(=O)n(C)c(=O)n2C", "note": "(stereo not drawn)", "growth inhibition": "60.7% (active)"}
{"smiles": "CCC(C)(C)n1nnnc1C(c1cccs1)N1CCN(Cc2ccccc2)CC1", "note": "(stereo not drawn)", "growth inhibition": "4.31% (inactive)"}
{"smiles": "C=CCn1c(SCc2nnc(-c3ccccc3)o2)nnc1C(O)c1ccccc1", "note": "(stereo not drawn)", "growth inhibition": "0.17% (inactive)"}
{"smiles": "CC(C)Cc1cc(C(=O)Nc2cc(Br)ccc2O)no1", "growth inhibition": "80.4% (active)"}
{"smiles": "COc1ccc(Nc2cc(C)nc(-n3nc(C)cc3C)n2)cc1", "growth inhibition": "17.6% (inactive)"}
{"smiles": "CCc1nnc(NC(=O)c2ccc(S(=O)(=O)NC3CCCCC3)cc2)s1", "growth inhibition": "18.5% (inactive)"}
{"smiles": "CCCN(CCC)C(=O)C1c2ccccc2Oc2ccccc21", "growth inhibition": "17.6% (inactive)"}
{"smiles": "COc1ccc(-c2nc(CS(=O)CC(=O)N3CCc4ccccc4C3)c(C)o2)cc1", "note": "(stereo not drawn)", "growth inhibition": "3.93% (inactive)"}
{"smiles": "COCCNC(=O)c1ccccc1-c1nc(-c2ccccc2Cl)no1", "growth inhibition": "1.03% (inactive)"}
{"smiles": "Cc1cc(C)n(-c2nc(SCC(=O)N3CCCC3)c3c4c(sc3n2)CCCC4)n1", "growth inhibition": "85.9% (active)"}
{"smiles": "COc1ccc(-c2n[nH]c(C)c2-c2ccc(OC)c(OC)c2)c(O)c1", "growth inhibition": "38.4% (inactive)"}
{"smiles": "Cc1ccc(C2(c3ccc(C)cc3)NC(=O)N(Cc3c(C)noc3C)C2=O)cc1", "growth inhibition": "94.9% (active)"}
{"smiles": "COc1ccc(CCNC(=O)c2ccco2)cc1", "growth inhibition": "-4.03% (inactive)"}
{"smiles": "O=C(CC1Oc2ccccc2NC1=O)NCCCN1CCN(Cc2ccccc2)CC1", "note": "(stereo not drawn)", "growth inhibition": "-13.8% (inactive)"}
{"smiles": "Cc1nc2nc(COc3ccccc3)[nH]n2c(=O)c1C", "growth inhibition": "11.6% (inactive)"}
{"smiles": "Cc1cccc(C(=O)Nc2ccc(CC(=O)O)cc2)c1", "growth inhibition": "-16% (inactive)"}
